MLLE-PAM2 inh – blocks PAM2 peptide binding to the PABP1 MLLE domain. AID 588489. inhibition, % at 20 µM. 360,000 tested, 0.36% active. GST-MLLE / FITC-PAM2 fluorescence polarization; in the data active = inhibition above about 35%, passing the limit was not always enough
eIF4H inh – inhibitors of RNA binding by human eIF4H. eIF4H fluorescence polarization binding assay. Q15056. 290,000 tested, 0.94% active. inhibition, % at 35 µM;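 also: calls also rest on retests at 20 µM and on dose response follow-up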
PABP FP inh – blocks human PABP binding to poly(A) RNA | fluorescence polarization | AID 2014 | 290,000 tested, 1% active | calls only at 35 µM | P11940;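 also: calls also rest on retests at 20 µM and on dose response follow-up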
RBBP9 inhibitor – blocks human serine hydrolase RBBP9; O75884; 220,000 tested, 0.2% active; inhibition, % at 7.94 µM; AID 1515; recombinant RBBP9, FP-Rh probe fluorescence polarization;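 active = inhibition above the campaign mean of all tested compounds plus 3 SD, cut at about 14% in these data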
Target sequence (O75884 whole entry, looked up): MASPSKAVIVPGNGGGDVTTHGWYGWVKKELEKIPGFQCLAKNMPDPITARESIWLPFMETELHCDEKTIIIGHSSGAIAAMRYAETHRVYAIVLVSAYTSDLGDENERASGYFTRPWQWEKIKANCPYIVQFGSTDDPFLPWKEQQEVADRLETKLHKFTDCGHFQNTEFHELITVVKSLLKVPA
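Test system – recombinant human RBBP9 · Input – RBBP9 2.5 µM in dispensing solution, pre-mixing · Medium – Tris buffer pH 8.0, NaCl, Pluronic · Schedule – preincubation 30 min plus labeling 45 min at 25 °C · Measured by – fluorescence polarization · Measure – % inhibition · Controls – DMSO and no-protein wells · Replicates – one well per compound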
TCR CD3 inh – blocks the human TCR-CD3 interaction | TAMRA-labeled TCR probe fluorescence, biochemical | inhibition, % at 9.4 µM | 360,000 tested, 0.37% active; in the data active = inhibition above about 19%;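 also: recombinant mutant TCR 2C K166C tagged with TAMRA read by polarization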
Hits are given with their value; i = inactive; ? = inconclusive; nt = not tested or not shown; + = active, no number. Compounds with a hit are over-represented: about 1.6% of the library has one in this group of screens. Unless noted, no rule for the calls is given here.

SMILES	MLLE-PAM2 inh	eIF4H inh	PABP FP inh	RBBP9 inhibitor	TCR CD3 inh
O=[N+]([O-])c1ccccc1-c1ccc(C(=S)N2CCN(c3ccccc3)CC2)o1	i	i	i	i	i
O=C(COC(=O)c1ccccc1)NCc1ccco1	i	76	+	i	i
O=C(NCc1ccccc1)[C@@H]1CCCN1C(=O)[C@H]1CCCN1C(=O)c1c(F)cccc1F	nt	nt	nt	nt	i
Cc1oc2ccc(O)cc2c1C(=O)c1ccc([N+](=O)[O-])cc1	i	+	+	i	i
O=C(CCc1c[nH]c2ccccc12)Nc1ccc(Nc2cccnc2)cc1	nt	nt	nt	nt	i
Cc1cc(Br)cn2c(Cc3ccccc3C(F)(F)F)c(-c3ccco3)nc12	nt	nt	nt	nt	i
O=c1nc(/C=C/c2ccc(-c3ccc(F)cc3)o2)cc(C(F)(F)F)[nH]1	nt	i	+	i	nt
CN(c1ccc(OCC(=O)OCC(=O)Nc2ccc(Br)cc2)cc1)S(=O)(=O)c1cccs1	i	i	i	i	i
COc1ccc(-c2cc(-c3ccco3)[nH]c(=O)c2C#N)cc1	i	74	+	i	i
CN(Cc1ccc(F)cc1)C(=O)c1sccc1-c1ccccc1	i	i	+	nt	i
CC(=O)C1=C(O)C(=O)N(CCC(=O)O)C1c1ccccc1[N+](=O)[O-] (stereo not given)	i	i	i	i	i
COc1ccc(/C=C2\C(=O)NC(=S)N2C(=O)c2ccc(F)cc2)cc1	i	i	i	i	i
O=C(CSC1=Nc2ccccc2C2=NC(CC(=O)NC3CCCCC3)C(=O)N12)NCc1ccco1 (stereo not given)	49	?	?	i	i
O=C1NC(=Nc2ccc(O)cc2)S/C1=C/c1ccco1	i	i	i	i	i
NC(=S)N/N=C/c1cccc(O)c1O	i	i	i	i	i
COCC(=O)Nc1ccc2c(c1)[C@H]1C[C@@H](CC(=O)NCC3CC3)O[C@H](CO)[C@H]1O2	nt	nt	nt	nt	i
Cc1ccc(SCC(=O)c2ccc(CC(=O)O)s2)cc1	i	74	i	i	i
CCOc1ccccc1NC(=O)CCS(=O)(=O)c1ccc(Br)cc1	i	84	+	nt	i
Cc1ccccc1NC(=S)N/N=C1\CC(C)(C)Oc2ccc(O)cc21	i	i	i	i	i
CN1CCCCC(NC(=O)CSc2ccccc2)C1=O (stereo not given)	nt	nt	nt	nt	i
Cc1c(NC(=S)NC(=O)CSc2ccc(Cl)cc2)cccc1C(=O)O	41	i	i	nt	i
CCC(=O)NC(=S)NNC(=O)c1ccccc1[N+](=O)[O-]	i	?	+	i	i
C[C@@H]1CN([C@H](C)CO)C(=O)CCCn2nncc2CO[C@H]1CN(C)C(=O)Nc1ccc2c(c1)OCCO2	nt	nt	nt	nt	i
COC(=O)c1cc2c(c3c4cc(C)ccc4n(S(=O)(=O)c4cccc(C)c4)c13)C(=O)N(Cc1ccccc1OC)C2	nt	nt	nt	nt	i
O=C1c2[nH]nc(-c3ccccc3)c2C(c2ccc(F)cc2)N1Cc1ccccc1 (stereo not given)	nt	nt	nt	nt	i
SMILES	MLLE-PAM2 inh	eIF4H inh	PABP FP inh	RBBP9 inhibitor	TCR CD3 inh
COc1cccc(C(=O)N[C@H](C(=O)N2CCC[C@H]2C(=O)NC2CCCC2)C2CCCCC2)c1	nt	nt	nt	nt	i
O=C(C[C@@H]1C[C@@H]2c3cc(NC(=O)c4ccc5c(c4)OCO5)ccc3O[C@@H]2[C@@H](CO)O1)NCc1cccnc1	nt	nt	nt	nt	i
O=C(NC(NC(=S)Nc1c(Cl)cc(Cl)cc1Cl)C(Cl)(Cl)Cl)OCc1ccccc1 (stereo not given)	39	i	i	i	i
c1ccc(CSc2nnc(-c3ccco3)n2Cc2ccco2)cc1	i	i	i	i	i
CCOc1cc([C@@H]2C[C@H]3CN(c4ccccc4)C(=O)[C@]34CCCN24)ccc1OC	i	57.3	i	i	i
COc1cc(C=Nc2ccccc2C(=O)Nc2ccccc2)cc(OC)c1OC	i	3.3	+	i	i
CCN(CC)S(=O)(=O)c1cccc(NC(=O)COC(=O)/C=C/c2ccco2)c1	i	69	i	i	i
O=C(CN1CCN(c2ccc(F)cc2)CC1)Nc1ccccc1[N+](=O)[O-]	i	60.3	+	i	i
C[C@@H](NS(=O)(=O)c1c(F)cccc1F)c1ccccc1	nt	nt	nt	nt	i
COCCN(Cc1ccc(C)cc1)C(=O)[C@@H](Cc1ccccc1)NC(=O)[C@H]1O[C@@H](n2ccc(=O)[nH]c2=O)[C@H](O)[C@@H]1O	nt	nt	nt	nt	i
Nc1[nH]c(C(=O)c2ccccc2)c(-c2cccc3ccccc23)c1C(=O)NCc1ccc(Cl)cc1Cl	nt	nt	nt	nt	i
CC1(C)CC(=O)C=C(c2ccccc2-c2cccc(C(N)=O)c2)C1=O	nt	nt	nt	nt	i
C#CCN(C[C@H]1[C@H](OC(=O)NCCCCCC)[C@H](OC(=O)NCCCCCC)CN(C(=O)OC(C)C)N1C(=O)OC(C)C)S(=O)(=O)c1ccc(C)cc1	nt	nt	nt	nt	i
Cc1ccc(C2c3c(n[nH]c3C)C(=O)N2c2ccccc2)cc1 (stereo not given)	nt	nt	nt	nt	i
COC(=O)c1cc(=O)nc2sc(-c3ccccc3)nn12	i	i	i	i	i
CCN(CC(O)CON=C1c2ccccc2-c2ccccc21)S(=O)(=O)c1ccc(Cl)cc1 (stereo not given)	i	i	i	i	i
CC(C)Cn1c(N)c(C(=O)COC(=O)c2cc(C3CC3)nc3ccccc23)c(=O)n(C)c1=O	nt	i	+	i	i
O=C(Nc1c(F)c(F)c(F)c(F)c1F)OC[C@@H]1CSCCS(=O)(=O)N1	nt	nt	nt	nt	i
CC(=O)Nc1ccc(C(=O)OCC(=O)N(c2ccccc2)C2CCCCC2)cc1	i	nt	nt	nt	i
CC(C)n1nc(C(=O)Oc2cc(Cl)ccc2Cl)c2ccccc2c1=O	i	i	i	i	i
CC(=Nc1ccccc1)C1=C(O)CSC1=O	i	34.2	+	i	i
CC1=CC(=C2C(=O)c3ccccc3C2=O)C=C(C)N1C	i	i	i	i	i
N#Cc1ccsc1NC(=O)CN1C(=O)NC2(CCCCC2)C1=O	i	i	+	nt	i
CCc1ccc(CCC(=O)Nc2ccc(OC)cc2)o1	i	i	i	i	i
OC1(C#Cc2c(-c3ccsc3)sc3ccccc23)CCCCC1	nt	nt	nt	nt	i
SMILES	MLLE-PAM2 inh	eIF4H inh	PABP FP inh	RBBP9 inhibitor	TCR CD3 inh
CC1(OC(=O)CCc2ccccc2)C(=O)C=C2C=C(c3ccc(C#N)cc3)N(CC3CC3)C=C2C1=O (stereo not given)	i	i	i	nt	i
CC(=O)Nc1ccc(SCC(=O)NC(=O)c2ccc(S(=O)(=O)N(C)C)cc2)cc1	40.3	nt	nt	nt	i
CN1CCN(c2ccccc2NC(=S)NC(=O)c2cc3ccccc3o2)CC1	i	i	i	nt	i
COc1ccc(NC(=O)c2ccc(-n3cncn3)c([N+](=O)[O-])c2)cc1	i	i	+	i	i
NS(=O)(=O)c1ccc(N/C=C\C(=O)c2ccc(F)cc2)cc1	i	i	i	i	i
COCc1cc(N2CCN(C(=O)OC(C)(C)C)C[C@@H]2C)ccc1N1CC[C@H](O)C1	nt	nt	nt	nt	i
C=CCN=C1NC(c2cccc(C(F)(F)F)c2)C(C(=O)OC)=C(C)N1Cc1ccccc1C(F)(F)F (stereo not given)	nt	nt	nt	nt	i
O=[N+]([O-])c1cc([N+](=O)[O-])c2cc3ccccc3nc2c1	45	i	i	nt	i
COC(=O)c1c(C)[nH]c(C(=O)N2CCN(c3ccc(OC)cc3)CC2)c1C	nt	?	+	i	i
COc1ccc(CNc2ccc(S(N)(=O)=O)cc2)cc1	56.9	i	i	i	i
NC(=S)Nc1ccc(S(=O)(=O)c2ccc(NC(N)=S)cc2)cc1	43	i	i	nt	i

High-throughput results from PubChem.
